Experimental data as given in ChEMBL document CHEMBL3414506 (J Med Chem, 2015).

Assays:
[1] = biological target: T1, Steroid 17-alpha-hydroxylase/17,20 lyase (Homo sapiens, UniProt P05093); test: Inhibition of human CYP17 up to 10 uM using 17alpha-hydroxypregnenolone substrate relative to control
T1 sequence (P05093 whole entry): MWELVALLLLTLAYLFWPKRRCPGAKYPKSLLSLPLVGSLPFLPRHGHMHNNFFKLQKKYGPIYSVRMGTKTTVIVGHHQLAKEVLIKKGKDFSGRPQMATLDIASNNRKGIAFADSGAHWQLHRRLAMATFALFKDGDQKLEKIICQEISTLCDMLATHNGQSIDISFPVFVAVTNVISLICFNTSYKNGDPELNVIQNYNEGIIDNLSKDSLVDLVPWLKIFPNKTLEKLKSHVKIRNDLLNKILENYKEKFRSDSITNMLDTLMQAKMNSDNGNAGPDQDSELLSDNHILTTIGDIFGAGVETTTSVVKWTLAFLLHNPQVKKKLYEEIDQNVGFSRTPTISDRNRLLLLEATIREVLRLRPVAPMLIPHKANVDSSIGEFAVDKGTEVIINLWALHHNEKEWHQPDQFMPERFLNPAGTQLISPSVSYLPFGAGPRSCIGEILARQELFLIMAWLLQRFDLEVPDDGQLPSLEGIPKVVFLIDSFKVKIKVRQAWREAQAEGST
Method in brief: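 CYP17 assay with 17α-hydroxypregnenolone substrate at 10 μM (Km 560 nM). Screening used 150 nM inhibitor, tested up to 10 μM. Values are the mean ± SDM of at least two experiments.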

[2] = Growth inhibition of human castration-resistant prostate cancer cells; assay type: functional, cell-based; conditions: Cancer cell lines
[3] = Tmax in SCID mouse at 100 mg/kg, sc; assay type: ADME, organism-based; set-up: dose 100 mg/kg, route subcutaneous; conditions: in vivo
Method in brief: (§1)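 Male SCID mice were dosed subcutaneously at 50 or 100 mg/kg. Plasma levels were measured by reverse-phase HPLC against an internal standard, with a detection limit of 100 ng/mL and inter- and intra-assay variability under 10%. Parameters were calculated noncompartmentally from the plasma concentration–time profile.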

LAPC4 [4] = test: Antitumor activity against human LAPC4 cells xenografted in SCID mouse assessed as reduction in tumor volume at 0.15 mmol/kg, sc dosed twice daily starting 1 day after tumor cell inoculation and measured after 16 weeks of treatment; assay type: functional
Method in brief: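 3 × 10^7 LAPC-4 cells were injected subcutaneously into the dorsal flank of male SCID mice. From 1 day after inoculation, mice received 0.15 mmol/kg s.c. twice daily, alongside vehicle and castrated groups. The dose was cut by 78.6% for one interval, then resumed. Tumour volume was measured weekly, and percent change was computed after 16 weeks.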

Mus musculus [5] = test: Volume of distribution in SCID mouse at 50 mg/kg, sc; assay type: ADME, organism-based; set-up: dose 50 mg/kg, route subcutaneous; conditions: in vivo; method in brief: as §1
[6] = Mean residence time in SCID mouse at 100 mg/kg, sc; assay type: ADME, organism-based; set-up: dose 100 mg/kg, route subcutaneous; conditions: in vivo; method in brief: as §1
Plasma [7] = test: Drug metabolism in mouse plasma assessed as retention time of metabolite by reverse phase HPLC method; assay type: ADME, cell-free
Method in brief: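 Mouse plasma was analysed by reverse-phase HPLC after subcutaneous dosing. The parent compound, an internal standard, the metabolite and endogenous components were resolved by retention time.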

Plasma [8] = test: Retention time in mouse plasma by reverse phase HPLC method; assay type: ADME, cell-free
Method in brief: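 Mouse plasma from male SCID mice dosed s.c. at 50 or 100 mg/kg, analysed by validated reverse-phase HPLC with an internal standard. Analyte resolved from the internal standard, a metabolite and endogenous plasma components. Calibration linear; inter- and intra-assay variability under 10%; detection limit 100 ng/mL.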

LAPC4 [9] = test: Antitumor activity against human LAPC4 cells xenografted in SCID mouse assessed as tumor volume at 0.13 mmol/kg, sc dosed twice daily (reference value: 2410.28 mm3); assay type: functional
[10] = Mean residence time in SCID mouse at 50 mg/kg, sc; assay type: ADME, organism-based; set-up: dose 50 mg/kg, route subcutaneous; conditions: in vivo; method in brief: as §1
LAPC4 [11] = test: Antitumor activity against human LAPC4 cells xenografted in SCID mouse with castration assessed as regression of tumor volume at 0.13 mmol/kg, sc dosed twice daily; assay type: functional
[12] = Cmax in SCID mouse at 100 mg/kg, sc; assay type: ADME, organism-based; set-up: dose 100 mg/kg, route subcutaneous; conditions: in vivo; method in brief: as §1
[13] = AUC in SCID mouse at 100 mg/kg, sc; assay type: ADME, organism-based; set-up: dose 100 mg/kg, route subcutaneous; conditions: plasma; method in brief: as §1
LAPC4 [14] = test: Antitumor activity against human LAPC4 cells xenografted in SCID mouse assessed as regression of tumor volume at 0.13 mmol/kg, sc dosed twice daily; assay type: functional
Mus musculus [15] = test: Drug elimination constant in SCID mouse at 50 mg/kg, sc; assay type: ADME, organism-based; set-up: dose 50 mg/kg, route subcutaneous; conditions: in vivo; method in brief: as §1
[16] = AUC in SCID mouse at 50 mg/kg, sc; assay type: ADME, organism-based; set-up: dose 50 mg/kg, route subcutaneous; conditions: plasma; method in brief: as §1
[17] = Cmax in SCID mouse at 50 mg/kg, sc; assay type: ADME, organism-based; set-up: dose 50 mg/kg, route subcutaneous; conditions: in vivo; method in brief: as §1
Mus musculus [18] = test: Elimination half life in SCID mouse at 50 mg/kg, sc; assay type: ADME, organism-based; set-up: dose 50 mg/kg, route subcutaneous; conditions: in vivo; method in brief: as §1
[19] = Tmax in SCID mouse at 50 mg/kg, sc; assay type: ADME, organism-based; set-up: dose 50 mg/kg, route subcutaneous; conditions: in vivo; method in brief: as §1
Mus musculus [20] = test: Volume of distribution in SCID mouse at 100 mg/kg, sc; assay type: ADME, organism-based; set-up: dose 100 mg/kg, route subcutaneous; conditions: in vivo; method in brief: as §1
Mus musculus [21] = test: Elimination half life in SCID mouse at 100 mg/kg, sc; assay type: ADME, organism-based; set-up: dose 100 mg/kg, route subcutaneous; conditions: in vivo; method in brief: as §1
[22] = Clearance in SCID mouse at 50 mg/kg, sc; assay type: ADME, organism-based; set-up: dose 50 mg/kg, route subcutaneous; conditions: in vivo; method in brief: as §1
[23] = biological target: T1, Steroid 17-alpha-hydroxylase/17,20 lyase; test: Inhibition of human CYP17 expressed in Escherichia coli
Method in brief: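 Whole-cell assay: intact Escherichia coli cells expressing human CYP17 used as the enzyme source; inhibition expressed as IC50.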

[24] = biological target: T1, Steroid 17-alpha-hydroxylase/17,20 lyase; test: Inhibition of human CYP17 using 17alpha-hydroxypregnenolone substrate

**Q.** Which “inhibition (INH)” value [1] does the source give for C[C@]12CC[C@H](O)CC1=CC[C@@H]1[C@@H]2CC[C@]2(C)C(n3nccn3)=CC[C@@H]12 here?
**A.** Not Active

**Q.** What does the source list for C[C@]12CC[C@H](O)CC1=CC[C@@H]1[C@@H]2CC[C@]2(C)C(n3cnc4ccccc43)=CC[C@@H]12 [GALETERONE]?
**A.** IC50 [2]: 2900 nM; Tmax [3]: 30 min; inhibition in vivo at 150 µmol/kg (LAPC4 [4]): 93.8%; Vd (Mus musculus [5]): 2.09899 L/kg; MRT [6]: 60.5 min; Retention_time (Plasma [7]): 17.3 min; Retention_time (Plasma [8]): 21.6 min; Activity (LAPC4 [9]): 6.94 mm3; MRT [10]: 65.4 min; inhibition in vivo at 130 µmol/kg (LAPC4 [11]): 60.7%; Cmax [12]: 32200 ng/mL; AUC [13]: 30200 ng·h/mL; inhibition in vivo at 130 µmol/kg (LAPC4 [14]): 26.6%; Kel (Mus musculus [15]): 0.942 h⁻¹; AUC [16]: 24000 ng·h/mL; Cmax [17]: 16800 ng/mL; beta t1/2 (Mus musculus [18]): 44.17 min; Tmax [19]: 30 min; Vd (Mus musculus [20]): 3.27639 L/kg; beta t1/2 (Mus musculus [21]): 36.6 min; CL/F [22]: 33.1 mL/min/kg

**Q.** What does the source list for C[C@]12CC[C@H](O)CC1=CC[C@@H]1[C@@H]2CC[C@]2(C)C(n3ccnc3)=CC[C@@H]12?
**A.** Retention_time (Plasma [8]): 11.5 min; IC50 [23]: 50 nM

**Q.** Which “inhibition (INH)” value [1] does the source give for C[C@]12CC[C@H](O)CC1=CC[C@@H]1[C@@H]2CC[C@]2(C)C(n3ncnn3)=CC[C@@H]12 here?
**A.** Not Active

**Q.** With CC(O)(CS(=O)(=O)c1ccc(F)cc1)C(=O)Nc1ccc(C#N)c(C(F)(F)F)c1 (centres undefined) [BICALUTAMIDE] as the compound, how does the IC50 [2] read?
**A.** 18000 nM

**Q.** Which results are given for C[C@]12CCC(=O)C=C1CC[C@@H]1[C@@H]2CC[C@]2(C)C(n3cncn3)=CC[C@@H]12?
**A.** IC50 [24]: 55 nM; Ki [24]: 41 nM

**Q.** With C[C@]12CC[C@H](O)CC1=CC[C@@H]1[C@@H]2CC[C@]2(C)C(n3cnnn3)=CC[C@@H]12 as the compound, how does the “inhibition (INH)” value [1] read?
**A.** Not Active
